Reference: ChEMBL document CHEMBL1150800, “Multiple-dose escalation study of the safety, pharmacokinetics, and biologic activity of oral AMD070, a selective CXCR4 receptor inhibitor, in human subjects” (Antimicrob Agents Chemother, 2007)
In brackets after ≈: the same amount, converted by molar mass.

Legend:
[1] = tested on: Human immunodeficiency virus 1; experiment: Antiviral activity against HIV1 NL4.3 in human MT4 cells; assay type: functional, organism-based; conditions: Human immunodeficiency virus 1, MT4
[2] = Oral bioavailability in rat; assay type: ADME, organism-based; conditions: in vivo
[3] = Oral bioavailability in dog; assay type: ADME, organism-based, Canis lupus familiaris; conditions: in vivo
[4] = Half life in rat; assay type: ADME, organism-based; conditions: in vivo
[5] = Half life in dog; assay type: ADME, organism-based, Canis lupus familiaris; conditions: in vivo
[6] = Terminal half life in rat; assay type: ADME, organism-based; conditions: in vivo
[7] = Terminal half life in dog; assay type: ADME, organism-based, Canis lupus familiaris; conditions: in vivo
[8] = Tmax in fasting healthy human at 50 mg, po administered as single dose; assay type: ADME, organism-based; conditions: in vivo
How it was run: (§1)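 Healthy male volunteers, three per cohort, took one oral dose after an 8-h overnight fast and stayed fasting until 1 h post-dose. Tmax came from per-subject noncompartmental analysis, summarized by cohort.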

[9] = Cmax in fasting healthy human at 50 mg, po administered as single dose; assay type: ADME, organism-based; design: dose 50 mg, route oral; conditions: in vivo
How it was run: (§2)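 Healthy male volunteers, three per cohort, one oral dose after 8-h overnight fast, fasting kept until 1 h post-dose. Plasma sampled predose and at 0.5, 1, 1.5, 2, 3, 4, 6, 8, 12, 16, 20, 24 h. Levels by validated HPLC-MS/MS (liquid-liquid extraction, positive-ion electrospray). Noncompartmental analysis, log-linear trapezoidal AUC, summarized per cohort.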

[10] = Drug level in fasting healthy human at 50 mg, po administered as single dose after 12 hrs; assay type: ADME, organism-based; conditions: in vivo, read-out: Drug uptake; how it was run: as §2
[11] = tested on: Homo sapiens; experiment: Apparent volume of distribution in fasting healthy human at 50 mg, po administered as single dose after 12 hrs; assay type: ADME, organism-based; conditions: in vivo; how it was run: as §2
[12] = tested on: Homo sapiens; experiment: Half life in fasting healthy human at 50 mg, po administered as single dose after 12 hrs; assay type: ADME, organism-based; conditions: in vivo; how it was run: as §2
[13] = Tmax in fasting healthy human at 100 mg, po administered as single dose; assay type: ADME, organism-based; conditions: in vivo; how it was run: as §2
[14] = Cmax in fasting healthy human at 100 mg, po administered as single dose; assay type: ADME, organism-based; design: dose 100 mg, route oral; conditions: in vivo; how it was run: as §2
[15] = Drug level in fasting healthy human at 100 mg, po administered as single dose after 12 hrs; assay type: ADME, organism-based; conditions: in vivo, read-out: Drug uptake; how it was run: as §2
[16] = tested on: Homo sapiens; experiment: AUC ( 0 to infinity) in fasting healthy human at 100 mg, po administered as single dose after 12 hrs; assay type: ADME, organism-based, Plasma; design: dose 100 mg, route oral, time infinity; conditions: in vivo; how it was run: as §2
[17] = tested on: Homo sapiens; experiment: Apparent volume of distribution in fasting healthy human at 100 mg, po administered as single dose after 12 hrs; assay type: ADME, organism-based; conditions: in vivo; how it was run: as §2
[18] = tested on: Homo sapiens; experiment: Half life in fasting healthy human at 100 mg, po administered as single dose after 12 hrs; assay type: ADME, organism-based; conditions: in vivo; how it was run: as §2
[19] = Tmax in fasting healthy human at 200 mg, po administered as single dose; assay type: ADME, organism-based; conditions: in vivo
How it was run: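 Healthy male volunteers (cohort C, n=3) took one oral dose after an 8-h overnight fast and kept fasting to 1 h post-dose. Drug was measured by validated HPLC-MS/MS (positive electrospray), and Tmax was taken by noncompartmental analysis of individual curves.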

[20] = Cmax in fasting healthy human at 200 mg, po administered as single dose; assay type: ADME, organism-based; design: dose 200 mg, route oral; conditions: in vivo; how it was run: as §2
[21] = Drug level in fasting healthy human at 200 mg, po administered as single dose after 12 hrs; assay type: ADME, organism-based; conditions: in vivo, read-out: Drug uptake; how it was run: as §2
[22] = tested on: Homo sapiens; experiment: AUC ( 0 to infinity) in fasting healthy human at 200 mg, po administered as single dose after 12 hrs; assay type: ADME, organism-based, Plasma; design: dose 200 mg, route oral, time infinity; conditions: in vivo; how it was run: as §2
[23] = tested on: Homo sapiens; experiment: Apparent volume of distribution in fasting healthy human at 200 mg, po administered as single dose after 12 hrs; assay type: ADME, organism-based; conditions: in vivo; how it was run: as §2
[24] = Tmax in fasting healthy human at 400 mg, po administered as single dose; assay type: ADME, organism-based; conditions: in vivo; how it was run: as §1
[25] = Cmax in fasting healthy human at 400 mg, po administered as single dose; assay type: ADME, organism-based; design: dose 400 mg, route oral; conditions: in vivo; how it was run: as §2
[26] = Drug level in fasting healthy human at 400 mg, po administered as single dose after 12 hrs; assay type: ADME, organism-based; conditions: in vivo, read-out: Drug uptake; how it was run: as §2

NCCCCN(Cc1nc2ccccc2[nH]1)[C@H]1CCCc2cccnc21 [MAVORIXAFOR]
EC90 [1]: 0.044 µg/mL (≈ 0.126 µM) | IC50 [1]: 2.3 ng/mL (≈ 0.00658 µM) | bioavailability [2]: 20% | bioavailability [3]: 80% | half-life [4]: 84 min | half-life [5]: 42 min | half-life [6]: 600 min | half-life [7]: 600 min | Tmax [8]: 1.5 h | Cmax [9]: 159 ng/mL | concentration at 12 h [10]: 1.5 ng/mL | Vd [11]: 3620 L | t1/2 [12]: 10.8 h | Tmax [13]: 1.5 h | Cmax [14]: 276 ng/mL | concentration at 12 h [15]: 2.1 ng/mL | AUC [16]: 358 ng·h/mL | Vd [17]: 3940 L | t1/2 [18]: 7.6 h | Tmax [19]: 1 h | Cmax [20]: 995 ng/mL | concentration at 12 h [21]: 11.6 ng/mL | AUC [22]: 1695 ng·h/mL | Vd [23]: 2152 L | Tmax [24]: 1.5 h | Cmax [25]: 1400 ng/mL | concentration at 12 h [26]: 44.6 ng/mL
